Data on 20 compounds can be found in ChEMBL document CHEMBL1208682, “New quinoline derivatives: synthesis and investigation of antibacterial and antituberculosis properties” (2010).

Holding throughout (format): functional
The subject of one assay is Staphylococcus aureus. Put plainly: Antibacterial activity against Staphylococcus aureus ATCC 25923 after 3 to 4 days by serial plate dilution method. The note with it: for MIC: Staphylococcus aureus, ATCC 25923.
The next assay relates to Escherichia coli. The experiment in a line: Antibacterial activity against Escherichia coli ATCC 25922 after 3 to 4 days by serial plate dilution method. The settings on record: for MIC: Escherichia coli, ATCC 25922.
In another assay the test system is Pseudomonas aeruginosa. The experiment in a line: Antibacterial activity against Pseudomonas aeruginosa ATCC 27853 after 3 to 4 days by serial plate dilution method. The settings on record: for MIC: Pseudomonas aeruginosa, ATCC 27853.
The subject of the next assay is Klebsiella pneumoniae. Put plainly: Antibacterial activity against recultured Klebsiella pneumoniae after 3 to 4 days by serial plate dilution method. The note with it: for MIC: Klebsiella pneumoniae.
For assay [1], the system named is Mycobacterium tuberculosis. Put plainly: Antituberculosis activity against Mycobacterium tuberculosis H37Rv ATCC 27294 after 7 days using resazurin dye by broth microdilution assay. The settings on record: H37Rv ATCC 27294, 168 h. In a few lines:
(§1)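 M. tuberculosis H37Rv grown in Middlebrook 7H9 with 10% OADC and 0.5% glycerol, adjusted to McFarland 1.0. Compounds were dissolved in DMF as stocks and tested at final levels of 1.56, 3.12, 6.25, 12.5, 25 and 50 in 96-well REMA. Controls were DMF-only, growth, rifampicin and isoniazid. After 7 days at 37 °C, 0.01% resazurin was added for 24 h and the colour change read.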

The subject of assay [2] is Mycobacterium tuberculosis. The experiment in a line: Antituberculosis activity against Mycobacterium tuberculosis at MIC concentration after 7 days using resazurin dye by broth microdilution assay. In a few lines:
as §1

Values after ≈ are worked out from the molar mass of the structure shown.

For `COCCNC(=S)NNc1cc(C(F)(F)F)nc2c(C(F)(F)F)cccc12`, the “diameter of the inhibition zone (DIZ)” value in the assay with Staphylococcus aureus was 11 mm; in the assay with Escherichia coli it was 10 mm; in the assay on Pseudomonas aeruginosa, 12 mm; with Klebsiella pneumoniae, less than 10 mm. The MIC with Staphylococcus aureus was determined as 12.5 µg/mL (≈ 30.3 µM); with Escherichia coli, 12.5 µg/mL (≈ 30.3 µM); in the assay with Pseudomonas aeruginosa, 12.5 µg/mL (≈ 30.3 µM); with Klebsiella pneumoniae it was 50 µg/mL (≈ 121 µM); in assay [1], 25 µM (≈ 10.3 µg/mL).

With `COc1ccccc1NC(=O)NNc1cc(C(F)(F)F)nc2c(C(F)(F)F)cccc12`, the “diameter of the inhibition zone (DIZ)” value in the assay on Staphylococcus aureus turned out to be 21 mm; in the assay on Escherichia coli, 24 mm; with Pseudomonas aeruginosa, 22 mm; with Klebsiella pneumoniae, 18 mm. The MIC in the assay with Staphylococcus aureus was determined as 6.25 µg/mL (≈ 14.1 µM); against Escherichia coli, 6.25 µg/mL (≈ 14.1 µM); in the assay with Pseudomonas aeruginosa, 6.25 µg/mL (≈ 14.1 µM); in the assay on Klebsiella pneumoniae, 6.25 µg/mL (≈ 14.1 µM); in assay [1], 12.5 µM (≈ 5.55 µg/mL). Moreover, the “inhibition (INH)” value in assay [2] is reported as less than 90%.

In the case of `FC(F)(F)c1cc(N/N=C/c2cccnc2)c2cccc(C(F)(F)F)c2n1`, the “diameter of the inhibition zone (DIZ)” value with Staphylococcus aureus was 22 mm; in the assay on Escherichia coli, 24 mm; in the assay with Pseudomonas aeruginosa, 25 mm; in the assay with Klebsiella pneumoniae it was 20 mm. Besides, the MIC in the assay on Staphylococcus aureus stood at 6.25 µg/mL (≈ 16.3 µM); with Escherichia coli, 6.25 µg/mL (≈ 16.3 µM); with Pseudomonas aeruginosa, 6.25 µg/mL (≈ 16.3 µM); against Klebsiella pneumoniae, 6.25 µg/mL (≈ 16.3 µM); in assay [1], 12.5 µM (≈ 4.8 µg/mL). Besides, the “inhibition (INH)” value in assay [2] was less than 90%.

On to `CCCCCCC/C=N/Nc1cc(C(F)(F)F)nc2c(C(F)(F)F)cccc12`, for which the “diameter of the inhibition zone (DIZ)” value with Staphylococcus aureus stood at 12 mm; in the assay with Escherichia coli, 24 mm; in the assay with Pseudomonas aeruginosa, 14 mm; in the assay on Klebsiella pneumoniae, 12 mm. The MIC worked out at 12.5 µg/mL (≈ 30.8 µM) in the assay on Staphylococcus aureus; 6.25 µg/mL (≈ 15.4 µM) against Escherichia coli; 12.5 µg/mL (≈ 30.8 µM) against Pseudomonas aeruginosa; 12.5 µg/mL (≈ 30.8 µM) against Klebsiella pneumoniae; 6.25 µM (≈ 2.53 µg/mL) in assay [1]. Further, the “inhibition (INH)” value in assay [2] is reported as 95%.

In the case of `CO[C@H]1/C=C/O[C@@]2(C)Oc3c(C)c(O)c4c(O)c(c(/C=N/N5CCN(C)CC5)c(O)c4c3C2=O)NC(=O)/C(C)=C\C=C\[C@H](C)[C@H](O)[C@@H](C)[C@@H](O)[C@@H](C)[C@H](OC(C)=O)[C@@H]1C` [RIFAMPIN], in assay [1], the MIC was 0.5 µM (≈ 0.411 µg/mL). Further, the “inhibition (INH)” value in assay [2] was determined as 99%.

For the compound `O=C1CC(CCc2ccc3c(c2)OCO3)=NN1c1cc(C(F)(F)F)nc2c(C(F)(F)F)cccc12`, the “diameter of the inhibition zone (DIZ)” value was 22 mm in the assay with Staphylococcus aureus, 21 mm with Escherichia coli, 24 mm in the assay on Pseudomonas aeruginosa and 22 mm in the assay on Klebsiella pneumoniae. For the same compound, the MIC against Staphylococcus aureus, against Escherichia coli, with Pseudomonas aeruginosa and against Klebsiella pneumoniae was 6.25 µg/mL (≈ 12.6 µM) in each case.

For the compound `COc1ccc2[nH]cc(/C=N/Nc3cc(C(F)(F)F)nc4c(C(F)(F)F)cccc34)c2c1`, the “diameter of the inhibition zone (DIZ)” value was 22 mm in the assay on Staphylococcus aureus, 23 mm in the assay with Escherichia coli, 25 mm in the assay on Pseudomonas aeruginosa and 20 mm with Klebsiella pneumoniae. Also, the minimum inhibitory concentration (MIC) in the assay with Staphylococcus aureus worked out at 6.25 µg/mL (≈ 13.8 µM); in the assay with Escherichia coli it was 6.25 µg/mL (≈ 13.8 µM); in the assay on Pseudomonas aeruginosa it was 6.25 µg/mL (≈ 13.8 µM); against Klebsiella pneumoniae it was 6.25 µg/mL (≈ 13.8 µM); in assay [1], 25 µM (≈ 11.3 µg/mL).

`NNC(=O)c1ccncc1` [ISONIAZID] gave an MIC in assay [1] of 1.5 µM (≈ 0.206 µg/mL). Also, in assay [2], the “inhibition (INH)” value is given as 95%.

For `CCCCCNC(=O)NNc1cc(C(F)(F)F)nc2c(C(F)(F)F)cccc12`, the “diameter of the inhibition zone (DIZ)” value is given as 10 mm in the assay with Staphylococcus aureus, 10 mm in the assay on Escherichia coli, 14 mm with Pseudomonas aeruginosa and less than 10 mm in the assay with Klebsiella pneumoniae. Also, the MIC was 12.5 µg/mL (≈ 30.6 µM) against Staphylococcus aureus; 12.5 µg/mL (≈ 30.6 µM) in the assay on Escherichia coli; 12.5 µg/mL (≈ 30.6 µM) against Pseudomonas aeruginosa; 50 µg/mL (≈ 122 µM) against Klebsiella pneumoniae; 25 µM (≈ 10.2 µg/mL) in assay [1].

Turning to `O=C1CC(c2ccccc2)=NN1c1cc(C(F)(F)F)nc2c(C(F)(F)F)cccc12`, the “diameter of the inhibition zone (DIZ)” value with Staphylococcus aureus turned out to be 18 mm; in the assay on Escherichia coli, 10 mm; in the assay with Pseudomonas aeruginosa, 12 mm; with Klebsiella pneumoniae, 10 mm. Also, the MIC against Staphylococcus aureus stood at 6.25 µg/mL (≈ 14.8 µM); against Escherichia coli, 12.5 µg/mL (≈ 29.5 µM); against Pseudomonas aeruginosa, 12.5 µg/mL (≈ 29.5 µM); in the assay with Klebsiella pneumoniae, 12.5 µg/mL (≈ 29.5 µM).

As to `Fc1ccccc1NC(=S)NNc1cc(C(F)(F)F)nc2c(C(F)(F)F)cccc12`, the “diameter of the inhibition zone (DIZ)” value in the assay with Staphylococcus aureus, in the assay on Escherichia coli, in the assay on Pseudomonas aeruginosa and in the assay with Klebsiella pneumoniae was less than 10 mm each time. The MIC is 50 µg/mL (≈ 112 µM) against Staphylococcus aureus; 50 µg/mL (≈ 112 µM) in the assay with Escherichia coli; 50 µg/mL (≈ 112 µM) against Pseudomonas aeruginosa; 50 µg/mL (≈ 112 µM) in the assay with Klebsiella pneumoniae; more than 50 µM in assay [1].

With `FC(F)(F)c1cc(N/N=C/c2cocc2Br)c2cccc(C(F)(F)F)c2n1`, the “diameter of the inhibition zone (DIZ)” value in the assay with Staphylococcus aureus, with Escherichia coli, in the assay on Pseudomonas aeruginosa and in the assay on Klebsiella pneumoniae was less than 10 mm in each case. For the same compound, the MIC in the assay on Staphylococcus aureus was 50 µg/mL (≈ 111 µM); against Escherichia coli, 50 µg/mL (≈ 111 µM); in the assay with Pseudomonas aeruginosa, 50 µg/mL (≈ 111 µM); against Klebsiella pneumoniae, 50 µg/mL (≈ 111 µM); in assay [1], more than 50 µM.

With `FC(F)(F)c1cc(N/N=C/c2ccc3c(c2)CCO3)c2cccc(C(F)(F)F)c2n1`, the “diameter of the inhibition zone (DIZ)” value in the assay on Staphylococcus aureus was determined as 14 mm; in the assay on Escherichia coli, 21 mm; with Pseudomonas aeruginosa it was 15 mm; in the assay on Klebsiella pneumoniae, 12 mm. Besides, the MIC in the assay on Staphylococcus aureus amounted to 12.5 µg/mL (≈ 29.4 µM); in the assay on Escherichia coli, 6.25 µg/mL (≈ 14.7 µM); against Pseudomonas aeruginosa it was 12.5 µg/mL (≈ 29.4 µM); in the assay on Klebsiella pneumoniae it was 12.5 µg/mL (≈ 29.4 µM); in assay [1] it was 25 µM (≈ 10.6 µg/mL).

`FC(F)(F)c1cc(N/N=C/c2cccs2)c2cccc(C(F)(F)F)c2n1`: the “diameter of the inhibition zone (DIZ)” value in the assay with Staphylococcus aureus, in the assay with Escherichia coli, with Pseudomonas aeruginosa and in the assay on Klebsiella pneumoniae was less than 10 mm in each case. For the same compound, the MIC is 50 µg/mL (≈ 128 µM) in the assay on Staphylococcus aureus; 50 µg/mL (≈ 128 µM) with Escherichia coli; 50 µg/mL (≈ 128 µM) with Pseudomonas aeruginosa; 50 µg/mL (≈ 128 µM) with Klebsiella pneumoniae; more than 50 µM in assay [1].

For `O=C(O)c1cn(C2CC2)c2cc(N3CCNCC3)c(F)cc2c1=O` [CIPROFLOXACIN], the “diameter of the inhibition zone (DIZ)” value is 26 mm in the assay with Staphylococcus aureus, 28 mm in the assay with Escherichia coli, 31 mm in the assay on Pseudomonas aeruginosa and 24 mm in the assay with Klebsiella pneumoniae. For the same compound, in the assay on Klebsiella pneumoniae, the MIC came to 3.12 µg/mL (≈ 9.42 µM).

Turning to `CC1=NN(c2cc(C(F)(F)F)nc3c(C(F)(F)F)cccc23)C(=O)C1`, the “diameter of the inhibition zone (DIZ)” value stood at 24 mm in the assay on Staphylococcus aureus, 22 mm in the assay with Escherichia coli, 25 mm in the assay on Pseudomonas aeruginosa and 20 mm with Klebsiella pneumoniae. Besides, the MIC against Staphylococcus aureus, in the assay with Escherichia coli, against Pseudomonas aeruginosa and in the assay on Klebsiella pneumoniae was 6.25 µg/mL (≈ 17.3 µM) in each case.

For `CC(=O)OCc1ccc(/C=N/Nc2cc(C(F)(F)F)nc3c(C(F)(F)F)cccc23)o1`, the “diameter of the inhibition zone (DIZ)” value came to 10 mm in the assay on Staphylococcus aureus, 20 mm with Escherichia coli, 14 mm in the assay on Pseudomonas aeruginosa and 11 mm in the assay on Klebsiella pneumoniae. Also, the MIC is 12.5 µg/mL (≈ 28.1 µM) in the assay with Staphylococcus aureus; 6.25 µg/mL (≈ 14 µM) against Escherichia coli; 12.5 µg/mL (≈ 28.1 µM) in the assay with Pseudomonas aeruginosa; 12.5 µg/mL (≈ 28.1 µM) with Klebsiella pneumoniae; more than 50 µM in assay [1].

Turning to `O=C1CC(c2ccncc2)=NN1c1cc(C(F)(F)F)nc2c(C(F)(F)F)cccc12`, the “diameter of the inhibition zone (DIZ)” value is recorded as 20 mm in the assay with Staphylococcus aureus, 10 mm in the assay on Escherichia coli, 12 mm in the assay with Pseudomonas aeruginosa and 10 mm in the assay with Klebsiella pneumoniae. Besides, the MIC against Staphylococcus aureus stood at 6.25 µg/mL (≈ 14.7 µM); in the assay on Escherichia coli, 12.5 µg/mL (≈ 29.5 µM); in the assay on Pseudomonas aeruginosa, 12.5 µg/mL (≈ 29.5 µM); against Klebsiella pneumoniae it was 12.5 µg/mL (≈ 29.5 µM).

Consider `Oc1cc(F)ccc1/C=N/Nc1cc(C(F)(F)F)nc2c(C(F)(F)F)cccc12`, for which the “diameter of the inhibition zone (DIZ)” value in the assay with Staphylococcus aureus worked out at 13 mm; with Escherichia coli it was 22 mm; in the assay with Pseudomonas aeruginosa, 12 mm; with Klebsiella pneumoniae, 13 mm. For the same compound, the MIC is 12.5 µg/mL (≈ 30 µM) against Staphylococcus aureus; 6.25 µg/mL (≈ 15 µM) against Escherichia coli; 12.5 µg/mL (≈ 30 µM) in the assay on Pseudomonas aeruginosa; 12.5 µg/mL (≈ 30 µM) in the assay on Klebsiella pneumoniae; more than 50 µM in assay [1].

In the case of `N#Cc1cccc(NC(=O)NNc2cc(C(F)(F)F)nc3c(C(F)(F)F)cccc23)c1`, the “diameter of the inhibition zone (DIZ)” value in the assay with Staphylococcus aureus, in the assay on Escherichia coli, with Pseudomonas aeruginosa and in the assay with Klebsiella pneumoniae was less than 10 mm in each case. The MIC against Staphylococcus aureus worked out at 50 µg/mL (≈ 114 µM); in the assay with Escherichia coli it was 50 µg/mL (≈ 114 µM); against Pseudomonas aeruginosa it was 50 µg/mL (≈ 114 µM); in the assay on Klebsiella pneumoniae it was 50 µg/mL (≈ 114 µM); in assay [1] it was 25 µM (≈ 11 µg/mL).
